In ChEMBL document CHEMBL3351544, “Discovery of (S)-1-(1-(Imidazo[1,2-a]pyridin-6-yl)ethyl)-6-(1-methyl-1H-pyrazol-4-yl)-1H-[1,2,3]triazolo[4,5-b]pyrazine (volitinib) as a highly potent and selective mesenchymal-epithelial transition factor (c-Met) inhibitor in clinical development for treatment of cancer” (J Med Chem, 2014):
≈ marks a conversion by molar mass, not a printed value.

How the values were obtained:
[1] = tested on: NCI-H441; test: Antiproliferative activity against human NCI-H441 cells assessed as HGF-induced proliferation after 72 hrs by MTT assay; details: NCI-H441, 72 h
[2] = Plasma clearance in ICR mouse at 2.5 mg/kg, iv; assay type: ADME, organism-based; design: dose 2.5 mg/kg, route intravenous
How it was run: (§1)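 Male ICR mice, n=3, given 2.5 mg/kg iv in saline containing 10% Solutol HS 15, 10% ethanol and 0.25% DMSO. Blood sampled at staggered times from 5 min to 24 h. Plasma concentrations measured by LC/MS/MS. Parameters derived from the iv dosing.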

[3] = Half life in ICR mouse at 14.1 mg/kg, po; assay type: ADME, organism-based; design: dose 14.1 mg/kg, route oral; details: in vivo
How it was run: (§2)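 Male ICR mice, n=3. Oral dose 14.1 mg/kg as a suspension in 0.5% CMC acidified with HCl to pH 2.1. Paired iv arm at 2.5 mg/kg in saline with 10% Solutol HS 15, 10% ethanol and 0.25% DMSO. Staggered blood sampling between 5 min and 24 h post-dose. Plasma levels measured by LC/MS/MS.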

[4] = Apparent volume of distribution in ICR mouse at 2.5 mg/kg, iv; assay type: ADME, organism-based; design: dose 2.5 mg/kg, route intravenous; details: in vivo, read-out: Vz; how it was run: as §1
[5] = Cmax in ICR mouse at 14.1 mg/kg, po; assay type: ADME, organism-based; design: dose 14.1 mg/kg, route oral; details: in vivo; how it was run: as §2
[6] = Metabolic stability in mouse liver microsomes assessed as compound remaining at 1 uM after 30 mins; assay type: ADME; details: read-out: Stability
How it was run: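 Compound at 1 µM incubated in duplicate with mouse liver microsomes (0.5 mg/mL). Final 3 mM MgCl2 and 1 mM EDTA, NADPH-regenerating system in 50 mM potassium phosphate, pH 7.4. Incubated at 37 °C for 0 and 30 min, DMSO at most 0.1%. Quenched with cold acetonitrile containing internal standard, centrifuged, supernatant analysed. Reported as % parent remaining.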

[7] = Oral bioavailability in ICR mouse at 14.1 mg/kg; assay type: ADME, organism-based; details: in vivo; how it was run: as §2
[8] = AUC (0 to 8 hrs) in ICR mouse at 14.1 mg/kg, po; assay type: ADME, organism-based; design: time < 8 hr, dose 14.1 mg/kg, route oral; details: plasma; how it was run: as §2
[9] = biological target: T1, Hepatocyte growth factor receptor (Homo sapiens, UniProt P08581); test: Inhibition of c-Met (unknown origin) using Poly E4Y substrate and ATP incubated for 45 mins by fluorescence polarization assay
[10] = biological target: T1, Hepatocyte growth factor receptor; test: Inhibition of c-Met autophosphorylation in human NCI-H441 cells for 1 hr by ELISA; assay type: cell-based
[11] = Solubility of the compound in aqueous buffer at pH 1.2 by HPLC method; assay type: physicochemical
How it was run: (§3)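 Excess solid shaken 48 h at 20 °C in pH 1.2 KCl/HCl buffer or pH 7.4 sodium phosphate buffer. Centrifuged 10 min at 4000 rpm, supernatant diluted in mobile phase and quantified by HPLC.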

[12] = Solubility of the compound in aqueous buffer at pH 7.4 by HPLC method; assay type: physicochemical; how it was run: as §3
[13] = tested on: U-87MG ATCC; test: Antitumor activity against human U87MG cells xenografted in mouse model assessed as tumor growth inhibition at 1 to 10 mg/kg, po once daily up to 21 days; assay type: functional, organism-based
How it was run: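 Female athymic nude mice (6-8 weeks) inoculated in the flank with U87MG glioma cells (3×10^6/mouse). At 200 mm3 tumours, randomized to vehicle or treatment. Oral dosing once daily at 1.0, 2.5 and 10.0 mg/kg in 0.5% CMC-Na, pH 2.1, for 21 days. Tumour size measured 2-3 times weekly, TV=(L×W²)/2. %TGI from mean volume change from first to last treatment day versus vehicle.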

[14] = Antitumor activity against human U87MG cells xenografted in mouse model assessed as tumor growth inhibition at 10 mg/kg, po once daily up to 21 days; assay type: functional, U-87MG ATCC; details: U-87 MG, 504 h, read-out: TGI
How it was run: (§4)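 Female athymic nude mice, 6-8 weeks old, inoculated in the flank with 3×10^6 U87MG glioma cells. Randomised once tumours reached 200 mm3. Dosed orally once daily for 21 days in 0.5% CMC-Na, pH 2.1, against vehicle controls. Tumour size measured 2-3 times weekly; volume = L×W²/2. %TGI from change in mean volume, first to last treatment day. Body weight recorded.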

[15] = Antitumor activity against human U87MG cells xenografted in mouse model assessed as tumor growth inhibition at 2.5 mg/kg, po once daily up to 21 days; assay type: functional, U-87MG ATCC; details: U-87 MG, 504 h, read-out: TGI; how it was run: as §4
[16] = Metabolic stability in human liver S9 fraction assessed as compound remaining in presence of NADPH at 1 mg/mL after 60 mins by LC-MS/PDA analysis; assay type: ADME, subcellular; details: read-out: Stability
How it was run: (§5)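 Compound incubated at 37 °C for 0 and 60 min with human liver S9 (1 mg/ml). Buffer was 50 mM potassium phosphate, pH 7.4, with 3 mM MgCl2 and 1 mM EDTA, with or without an NADPH-regenerating system. Stopped with ice-cold acetonitrile, supernatant dried and reconstituted in 50% methanol. Analysed by LC-MSn/PDA; relative amounts estimated from UV peak intensity at 348 nm.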

[17] = Metabolic stability in human liver S9 fraction assessed as compound remaining in absence of NADPH at 1 mg/mL after 60 mins by LC-MS/PDA analysis; assay type: ADME; details: read-out: Stability; how it was run: as §5
[18] = tested on: Mus musculus; test: Toxicity in human U87MG cells xenografted mouse model assessed as body weight loss at 1 to 10 mg/kg, po once daily up to 21 days; assay type: organism-based, U-87MG ATCC; design: dose 1-10 mg/kg, route oral; details: in vivo, 504 h; how it was run: as §4
[19] = Antitumor activity against human U87MG cells xenografted in mouse model assessed as tumor growth inhibition at 1 mg/kg, po once daily up to 21 days; assay type: functional, U-87MG ATCC; details: U-87 MG, 504 h, read-out: TGI; how it was run: as §4
[20] = tested on: Mus musculus; test: Inhibition of c-Met autophosphorylation in mouse xenografted with human NCI-H441 cells at 3 mg/kg, po administered as single doss after 6 hrs by ELISA method; assay type: functional; details: NCI-H441, 6 h
How it was run: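 Female athymic mice, 6-8 weeks old, n=4, co-implanted subcutaneously with 2×10^6 NCI-H441 cells and 1×10^6 HGF-secreting MRC-5 cells. At 300 mm3, about two weeks, given a single 3 mg/kg oral dose in 0.5% CMC, pH 2.1. Tumours harvested at 6 h and homogenised in lysis buffer with phosphatase and protease inhibitors. Phospho-Met and total Met measured by ELISA, compared with vehicle.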

Cn1cc(-c2cnc3nnn(Cc4ccc5nccn5c4)c3n2)cn1
IC50 [1]: 0.073 µM
clearance [2]: 71.3 mL/min/kg
half-life [3]: 1.3 h
Vd [4]: 5.4 L/kg
Cmax [5]: 1380 ng/mL
remaining at 0.5 h, 1 µM [6]: 70.8%
bioavailability [7]: 46%
AUC(0-t) at 8 h [8]: 1070 ng·h/mL

OCCn1cc(-c2cnc3nnn(Cc4c[nH]c5ncccc45)c3n2)cn1
IC50 [1]: 0.025 µM
remaining at 0.5 h, 1 µM [6]: 82.6%

FC(F)(F)Cn1cc(-c2cnc3nnn(Cc4ccn5nccc5c4)c3n2)cn1
IC50 [1]: 0.077 µM
remaining at 0.5 h, 1 µM [6]: 63.6%

N#Cc1ccc(-c2cnc3nnn(Cc4ccc5nccn5c4)c3n2)cn1
IC50 [1]: 0.203 µM

FC(F)(F)Cn1cc(-c2cnc3nnn(Cc4n[nH]c5ncccc45)c3n2)cn1
IC50 [1]: 0.07 µM
remaining at 0.5 h, 1 µM [6]: 83%

Cn1cc(-c2cnc3nnn(Cc4n[nH]c5ncccc45)c3n2)cn1
IC50 [1]: 0.066 µM
remaining at 0.5 h, 1 µM [6]: 102%

OCCn1cc(-c2cnc3nnn(Cc4ccc5nccn5c4)c3n2)cn1
IC50 [1]: 0.184 µM

Cn1cc(-c2cnc3nnn(Cc4ccc5ncccc5c4)c3c2)cn1
IC50 [9]: > 1 µM

C[C@H](c1ccc2nccn2c1)n1nnc2ncc(-c3cnn(C)c3)nc21
IC50 [1]: 0.113 µM
IC50 [9]: 0.032 µM
IC50 [10]: 0.032 µM

Cn1cc(-c2cnc3nnn(Cc4cc5cnccc5s4)c3n2)cn1
IC50 [1]: 0.177 µM
remaining at 0.5 h, 1 µM [6]: 23.5%

Fc1ccc(-c2cnc3nnn(Cc4ccc5nccn5c4)c3n2)cc1
IC50 [1]: 0.116 µM

N#Cc1ccc(-c2cnc3nnn(Cc4n[nH]c5ncccc45)c3n2)cn1
IC50 [1]: 0.172 µM

C[C@@H](c1ccc2nccn2c1)n1nnc2nc(O)c(-c3cnn(C)c3)nc21
solubility [11]: 20.9 mg/mL (≈ 57.8 mM)
solubility [12]: 0.02 mg/mL (≈ 0.0553 mM)

Cn1cc(-c2cnc3nnn(Cc4ccc5nccn5n4)c3n2)cn1
IC50 [1]: 0.443 µM

OCCn1cc(-c2cnc3nnn(Cc4n[nH]c5ncccc45)c3n2)cn1
IC50 [1]: 0.287 µM

C[C@@H](c1ccc2nccn2c1)n1nnc2ncc(-c3cnn(C)c3)nc21 [SAVOLITINIB]
TGI [13]: Dose-dependent effect
IC50 [1]: 0.006 µM
inhibition in vivo at 10 mg/kg [14]: 92.8%
inhibition in vivo at 2.5 mg/kg [15]: 76.6%
IC50 [9]: 0.005 µM
clearance [2]: 11 mL/min/kg
half-life [3]: 1.7 h
remaining at 1 h [16]: 99.1%
remaining at 1 h [17]: 99.7%
Vd [4]: 1.2 L/kg
Activity [18]: Non-toxic
IC50 [10]: 0.003 µM
Cmax [5]: 4950 ng/mL
solubility [11]: 31.8 mg/mL (≈ 92.1 mM)
bioavailability [7]: 27.2%
inhibition in vivo at 1 mg/kg [19]: 52.8%
inhibition in vivo at 3 mg/kg [20]: 84.7%
solubility [12]: 0.02 mg/mL (≈ 0.0579 mM)
AUC(0-t) at 8 h [8]: 5590 ng·h/mL

OCCn1cc(-c2cnc3nnn(Cc4ccn5nccc5c4)c3n2)cn1
IC50 [1]: 0.066 µM
clearance [2]: 21.5 mL/min/kg
half-life [3]: 3.7 h
Vd [4]: 2.4 L/kg
Cmax [5]: 1920 ng/mL
remaining at 0.5 h, 1 µM [6]: 93.3%
bioavailability [7]: 90.8%
AUC(0-t) at 8 h [8]: 7000 ng·h/mL

Cn1cc(-c2cnc3nnn(Cc4ccn5nccc5c4)c3n2)cn1
IC50 [1]: 0.183 µM
remaining at 0.5 h, 1 µM [6]: 36.7%

Cn1cc(-c2cnc3nnn(Cc4cc5[nH]ncc5s4)c3n2)cn1
IC50 [1]: 0.178 µM
remaining at 0.5 h, 1 µM [6]: 19.4%

Cn1cc(-c2cnc3nnn(Cc4ccc5ncnn5c4)c3n2)cn1
IC50 [1]: 0.425 µM

C[C@H](c1ccn2nccc2c1)n1nnc2ncc(-c3cnn(CCO)c3)nc21
IC50 [1]: 0.165 µM

FC(F)(F)Cn1cc(-c2cnc3nnn(Cc4ccc5nccn5c4)c3n2)cn1
IC50 [1]: 0.104 µM

C[C@@H](c1ccn2nccc2c1)n1nnc2ncc(-c3cnn(CCO)c3)nc21
IC50 [1]: 0.016 µM
